ChEMBL document CHEMBL3352181, “Novel phenyl and pyridyl substituted derivatives of isoindolines: Synthesis, antitumor activity and DNA binding features” (Eur J Med Chem, 2014)
Active and inactive are the calls of the source. No cut-off for these calls is given here.

Experiments:
HepG2 [1] = test: Induction of cell cycle arrest on human HepG2 cells assessed as accumulation at G1 phase at 50 uM after 24 hrs by propidium iodide staining based flow cytometry (reference value: 59.7 +/- 0.9%); type: functional
HepG2 [2] = test: Induction of cell cycle arrest on human HepG2 cells assessed as accumulation at S phase at 50 uM after 24 hrs by propidium iodide staining based flow cytometry (reference value: 8.6 +/- 2.8%); type: functional
How it was run: (§1)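 HepG2 or SW620 cells were seeded at 25000 per well. After 24 h they were treated, then harvested 24 or 48 h later. Attached cells were trypsinized, pooled with floating cells, PBS-washed and fixed in 70% ethanol. Cells were stained with PI 1 µg/mL plus RNase A 0.2 µg/mL, and 10 000 events were acquired by flow cytometry. Phase percentages come from DNA histograms, in duplicate, with ANOVA at p < 0.05.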

Nucleic Acid = test: Induction of DNA intercalation in supercoiled pUC19 DNA in presence of human topoisomerase 1 assessed as effect on topoisomerase 1-mediated DNA relaxation at 5 to 50 uM by agarose gel electrophoresis; type: nucleic-acid assay; settings: Escherichia coli
How it was run: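 Supercoiled pUC19 incubated with human topoisomerase I and graded compound concentrations. Stopped with SDS/proteinase K. DNA forms resolved on 1% agarose in TBE, 2 h at 120 V, stained post-run with ethidium bromide and viewed under UV. Camptothecin was the topo I poison control.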

MCF7 = test: Antiproliferative activity against human MCF7 cells assessed as inhibition of cell proliferation after 72 hrs by MTT assay; type: functional, cell-based
How it was run: (§2)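 Cells grown as monolayers in DMEM with 10% FBS, 2 mM L-glutamine, penicillin/streptomycin, 37 °C, 5% CO2. Seeded at 5000/well on day 0. Compounds added after 24 h as five serial dilutions (0,01 to 100 µM), DMSO ≤0.1%, then 72 h. MTT read-out converted to percentage growth. IC50 by linear regression; quadruplicates in three experiments.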

[3] = (§3) Antiproliferative activity against human SW620 cells assessed as inhibition of cell proliferation after 72 hrs by MTT assay; type: functional, cell-based, SW-620; settings: Homo sapiens, SW-620, 72 h; how it was run: as §2
SW-620 = test: as §3; type: functional, cell-based; how it was run: as §2
HepG2 [4] = test: Induction of cell cycle arrest on human HepG2 cells assessed as accumulation at G2/M phase at 20 uM after 24 hrs by propidium iodide staining based flow cytometry (reference value: 31.7 +/- 1.9%); type: functional
HepG2 [5] = test: Induction of cell cycle arrest on human HepG2 cells assessed as accumulation at subG1 phase at 50 uM after 48 hrs by propidium iodide staining based flow cytometry (reference value: 2.8 +/- 0.3%); type: functional; how it was run: as §1
HepG2 [6] = test: Induction of cell cycle arrest on human HepG2 cells assessed as accumulation at subG1 phase at 50 uM after 24 hrs by propidium iodide staining based flow cytometry (reference value: 3.1 +/- 0.9%); type: functional; how it was run: as §1
HepG2 [7] = test: Antiproliferative activity against human HepG2 cells assessed as inhibition of cell proliferation after 72 hrs by MTT assay; type: functional, cell-based; how it was run: as §2
HepG2 [8] = test: Induction of cell cycle arrest on human HepG2 cells assessed as accumulation at G2/M phase at 50 uM after 24 hrs by propidium iodide staining based flow cytometry (reference value: 31.7 +/- 1.9%); type: functional
HepG2 [9] = test: Induction of apoptosis in human HepG2 cells assessed as apoptotic bodies at 25 uM after 24 hrs by Annexin V-Fluos staining based fluorescent microscopy; type: functional, cell-based
How it was run: (§4)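 Cells seeded on chamber slides at 4000 per well and treated 24 h (HepG2 at 25 or 50 µM; SW620 at 50 µM). Incubated 15 min with Annexin V-Fluos reagent plus propidium iodide, washed in PBS, and examined by fluorescence microscopy for morphology and labelling.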

HepG2 [10] = test: Induction of cell cycle arrest on human HepG2 cells assessed as accumulation at S phase at 50 uM after 48 hrs by propidium iodide staining based flow cytometry (reference value: 0 +/- 0%); type: functional; how it was run: as §1
HepG2 [11] = test: Induction of apoptosis in human HepG2 cells assessed as induction of cytoplasmic shrinkage at 25 uM after 24 hrs by Annexin V-Fluos staining based fluorescent microscopy; type: functional, cell-based; how it was run: as §4
HepG2 [12] = test: Induction of cell cycle arrest on human HepG2 cells assessed as accumulation at G1 phase at 20 uM after 48 hrs by propidium iodide staining based flow cytometry (reference value: 55.0 +/- 4.8%); type: functional
HepG2 [13] = test: Induction of cell cycle arrest on human HepG2 cells assessed as accumulation at subG1 phase at 20 uM after 24 hrs by propidium iodide staining based flow cytometry (reference value: 3.1 +/- 0.9%); type: functional; how it was run: as §1
HepG2 [14] = test: Induction of cell cycle arrest on human HepG2 cells assessed as accumulation at G1 phase at 50 uM after 48 hrs by propidium iodide staining based flow cytometry (reference value: 55.0 +/- 4.8%); type: functional
HepG2 [15] = test: Induction of cell cycle arrest on human HepG2 cells assessed as accumulation at G2/M phase at 50 uM after 48 hrs by propidium iodide staining based flow cytometry (reference value: 45.0 +/- 4.8%); type: functional
HepG2 [16] = test: Induction of cell cycle arrest on human HepG2 cells assessed as accumulation at S phase at 20 uM after 24 hrs by propidium iodide staining based flow cytometry (reference value: 8.6 +/- 2.8%); type: functional
HepG2 [17] = test: Induction of cell cycle arrest on human HepG2 cells assessed as accumulation at G2/M phase at 20 uM after 48 hrs by propidium iodide staining based flow cytometry (reference value: 45.0 +/- 4.8%); type: functional
HepG2 [18] = test: Induction of cell cycle arrest on human HepG2 cells assessed as accumulation at G1 phase at 20 uM after 24 hrs by propidium iodide staining based flow cytometry (reference value: 59.7 +/- 0.9%); type: functional
HeLa = test: Antiproliferative activity against human HeLa cells assessed as inhibition of cell proliferation after 72 hrs by MTT assay; type: functional, cell-based; how it was run: as §2
[19] = target: T1, DNA topoisomerase 1 (Homo sapiens) (UniProt P11387); test: Inhibition of human topoisomerase 1 assessed as topoisomerase poison activity by measuring generation of open circular DNA using supercoiled pUC19 DNA at 5 to 50 uM by agarose gel electrophoresis
T1 sequence (whole entry): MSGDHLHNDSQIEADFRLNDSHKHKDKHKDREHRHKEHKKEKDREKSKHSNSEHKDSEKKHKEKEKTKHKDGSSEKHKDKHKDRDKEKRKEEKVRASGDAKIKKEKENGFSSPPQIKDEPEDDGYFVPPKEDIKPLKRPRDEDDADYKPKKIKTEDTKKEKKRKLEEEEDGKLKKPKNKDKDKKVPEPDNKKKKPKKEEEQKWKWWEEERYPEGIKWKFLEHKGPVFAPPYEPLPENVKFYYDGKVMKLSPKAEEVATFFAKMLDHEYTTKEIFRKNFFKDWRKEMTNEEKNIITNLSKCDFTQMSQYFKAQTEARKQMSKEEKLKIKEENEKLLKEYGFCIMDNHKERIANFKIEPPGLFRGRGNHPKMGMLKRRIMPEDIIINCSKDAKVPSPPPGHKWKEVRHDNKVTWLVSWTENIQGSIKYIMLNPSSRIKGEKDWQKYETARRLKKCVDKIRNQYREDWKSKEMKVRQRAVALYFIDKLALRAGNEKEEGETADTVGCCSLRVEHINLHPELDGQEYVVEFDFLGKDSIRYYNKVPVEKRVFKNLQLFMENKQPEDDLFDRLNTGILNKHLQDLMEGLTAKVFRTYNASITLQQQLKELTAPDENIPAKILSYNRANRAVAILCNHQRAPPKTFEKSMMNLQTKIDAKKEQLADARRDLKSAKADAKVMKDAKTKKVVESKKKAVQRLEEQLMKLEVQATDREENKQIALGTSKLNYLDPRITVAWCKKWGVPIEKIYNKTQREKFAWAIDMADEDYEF
How it was run: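 Supercoiled pUC19 plasmid was incubated with human topoisomerase I and graded compound concentrations. Reactions were stopped with SDS and proteinase K. DNA forms were resolved on 1% agarose in TBE (2 h, 120 V), post-stained with ethidium bromide and photographed under UV. Poisoning was read as appearance of nicked DNA, with camptothecin as the positive control.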

HepG2 [20] = test: Induction of cell cycle arrest on human HepG2 cells assessed as accumulation at S phase at 20 uM after 48 hrs by propidium iodide staining based flow cytometry (reference value: 0 +/- 0%); type: functional; how it was run: as §1
BJ = test: Antiproliferative activity against human BJ cells assessed as inhibition of cell proliferation after 72 hrs by MTT assay; type: cell-based; settings: 72 h; how it was run: as §2
HepG2 [21] = test: Induction of cell cycle arrest on human HepG2 cells assessed as accumulation at subG1 phase at 20 uM after 48 hrs by propidium iodide staining based flow cytometry (reference value: 2.8 +/- 0.3%); type: functional; how it was run: as §1

O=[N+]([O-])c1ccc(/N=C2\c3ccccc3CN2c2ccc([N+](=O)[O-])cc2)cc1
Activity (HepG2 [1]): 55% | Activity (HepG2 [2]): 27.6% | Activity (Nucleic Acid): inactive | inhibition (MCF7): Dose-dependent effect | IC50 (MCF7; Homo sapiens, MCF7, 72 h): 8.14 µM | IC50 [3]: 33.4 µM | inhibition (SW-620): Dose-dependent effect | Activity (HepG2 [4]): 15.6% | Activity (HepG2 [5]): 4.3% | Activity (HepG2 [6]): 8.3% | inhibition (HepG2 [7]): Dose-dependent effect | IC50 (HepG2 [7]; HepG2, 72 h): 9.65 µM | Activity (HepG2 [8]): 17.4% | Activity (HepG2 [9]): Active | Activity (HepG2 [10]): 0.8% | Activity (HepG2 [11]): Active | Activity (HepG2 [12]): 53.7% | Activity (HepG2 [13]): 6.6% | Activity (HepG2 [14]): 59.7% | Activity (HepG2 [15]): 39.4% | Activity (HepG2 [16]): 25.6% | Activity (HepG2 [17]): 44.9% | Activity (HepG2 [18]): 58.8% | inhibition (HeLa): Dose-dependent effect | IC50 (HeLa; Homo sapiens, HeLa, 72 h): 7.69 µM | inhibition [19]: inactive | Activity (HepG2 [20]): 1.3% | IC50 (BJ; Homo sapiens, BJ): 75.3 µM | inhibition (INH) (BJ; human, bj): Dose-dependent effect | Activity (HepG2 [21]): 4.4%
